# Mot1-301 SUMO: inhibitors of SUMOylation pathway: yeast Mot1-301 growth rescue | S. cerevisiae Mot1-301 growth rescue, ATP luminescence, 38.5C; percent above DMSO median, 100 means doubled | growth rescue, % at 18.8 µM | hit rate 1% among 320,000;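 active = every valid replicate shows activation above 250% relative to neutral control wells; inactive = the rest, any valid replicate at or below 250%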;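 also: OY570 slx delta 5 strain wells were the positive control but not used for scaling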
# KCNQ1 pot: potentiates or activates the human KCNQ1 potassium channel; P51787; CHO-K1 KCNQ1, thallium flux FluxOR fluorescence; stronger effect = higher value; B-score at 10 µM; hit rate 0.35% among 310,000; AID 2648;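 active = fluorescence ratio B-score, a plate-corrected score, at least three library SD, with initial intensity B-score within 5 SD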
# Target sequence (P51787 whole entry, looked up): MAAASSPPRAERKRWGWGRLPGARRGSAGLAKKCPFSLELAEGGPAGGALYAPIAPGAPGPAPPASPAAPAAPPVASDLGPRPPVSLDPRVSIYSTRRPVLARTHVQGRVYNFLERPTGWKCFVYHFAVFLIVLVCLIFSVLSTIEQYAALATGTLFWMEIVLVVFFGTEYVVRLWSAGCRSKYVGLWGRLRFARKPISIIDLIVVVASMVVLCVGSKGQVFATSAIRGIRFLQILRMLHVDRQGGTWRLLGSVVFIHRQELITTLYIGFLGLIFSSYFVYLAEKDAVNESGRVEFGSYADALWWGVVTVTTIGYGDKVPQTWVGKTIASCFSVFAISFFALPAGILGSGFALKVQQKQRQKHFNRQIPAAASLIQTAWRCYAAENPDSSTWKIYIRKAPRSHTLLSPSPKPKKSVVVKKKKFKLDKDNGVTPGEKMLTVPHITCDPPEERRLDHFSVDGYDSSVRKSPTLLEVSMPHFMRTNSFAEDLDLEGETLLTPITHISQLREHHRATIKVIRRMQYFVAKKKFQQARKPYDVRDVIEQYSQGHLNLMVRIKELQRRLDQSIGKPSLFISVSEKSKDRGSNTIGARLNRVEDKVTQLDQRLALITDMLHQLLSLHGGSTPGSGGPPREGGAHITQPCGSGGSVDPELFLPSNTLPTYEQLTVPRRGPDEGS
#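 Test system: CHO-K1 cells stably expressing KCNQ1 / Medium: assay buffer / Also added: depolarizing K+/Tl+ stimulus, K2SO4 and Tl2SO4 each 12.5 mM in 5x stock / Incubation: 90 min dye loading and 20 min compound exposure, both at room temperature / Signal: thallium influx via FluxOR fluorescence, kinetic imaging / Evaluation: B score of baseline-normalized fluorescence ratio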
# Cl transport mod: KCC2 (human) Cl- transport modulation | Q9H2X9 | KCC2 cells, thallium flux FluoZin-2 fluorescence | B-score of Tl+ flux slope (higher = more flux/activation; lower = inhibition) at 10 µM | hit rate 2.2% among 190,000 | AID 1456;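 active = thallium flux slope and its plate-corrected score both differing from the plate sample mean at a set confidence after two filtering rounds, in either direction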;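 also: slope of fluorescence scaled to starting intensity during 10 to 20 s after thallium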
# KCNQ1 block: human KCNQ1 channel inhibition. P51787. CHO-K1 KCNQ1, FluxOR thallium flux fluorescence; stronger effect = higher value. B-score at 10 µM. hit rate 1.3% among 310,000;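 active = compounds whose thallium flux B-score, printed positive for inhibition, exceeds three library SD while starting fluorescence stays within three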;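 also: channel opened by potassium depolarization with thallium stimulus after 20 min compound exposure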
# AI-2 QS mod: Vibrio harveyi AI-2 quorum sensing modulation | Vibrio harveyi JMH597 AI-2 luminescence/OD600 ratio, 9 h; stronger effect = lower value; strain lacks LuxN and CqsS sensors; 0 = neutral-control median | activity change, % at 7.5 µM | hit rate 0.4% among 300,000 | AID 2094; in the data active = activity change below about -75%, passing the limit was not always enough; inconclusive = no clear call, values can overlap the other calls;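 also: luminescence divided by OD600 gain over 9 h not by final OD600 alone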
# hERG protect: hERG (human) protection from proarrhythmic block. Q12809. CHO-hERG, FluxOR thallium flux, dofetilide IC70 present. activation (rescue from dofetilide block), less the hit threshold, % at 10 µM. hit rate 0.51% among 310,000. AID 1511;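 active = activation above the mean of controls blocked by dofetilide plus 5 SD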;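 also: thallium influx through hERG after potassium depolarization seen as dye fluorescence rise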
# KCC2 sec1: KCC2 (human) modulation, secondary assay; shares compounds with Cl transport mod; HEK293-KCC2, thallium flux, FluoZin2 fluorescence; stronger effect = higher value; normalised thallium flux (F/F0 slope) at 10 µM; hit rate 15% among 3,700; AID 1713;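 active = thallium flux slope above the same plate's solvent-only control mean plus 3 SD; inconclusive = the two replicate wells disagree; inactive = no significant difference from solvent-only control wells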
# KCC2 bumet counter: thallium flux despite bumetanide block in KCC2 cells, secondary assay 3; shares compounds with Cl transport mod; HEK293-KCC2 + bumetanide/ouabain, thallium flux FluoZin2; stronger effect = higher value; normalized thallium flux at 10 µM; hit rate 49% among 3,700;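 active = thallium entry rate above the same plate's blocked-transporter control wells by more than 3 SD; inconclusive = the two repeat wells disagree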;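 also: raw slope of fluorescence over initial fluorescence between 10 and 20 s after thallium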
# KCC2 secondary2: KCC2 (human) modulation, second secondary assay | normalized thallium flux at 10 µM | hit rate 23% among 3,700 | shares compounds with Cl transport mod | HEK293-KCC2, thallium flux FluoZin2 fluorescence; actives lie on both sides; F/F0 rise rate, 10–20 s post-thallium;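 active = thallium flux slope more than 3 SD above or below the plate's solvent-only control mean, mostly below; inconclusive = the two repeat wells disagreed; inactive = no significant shift from solvent-only controls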;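 also: raw slope with 0.1% DMSO as baseline and bumetanide as block control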
# HEK293 Tl flux: parental HEK flux effect, counter-screen. shares compounds with Cl transport mod. HEK293 parental cells, thallium flux FluoZin2, ouabain; baseline-ratio fluorescence slope, 10–20 s after thallium. thallium flux rate (normalised fluorescence) at 10 µM. hit rate 46% among 3,700;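 active = thallium flux rate significantly above the same plate's solvent-only control wells, beyond their mean plus 3 SD; inconclusive = the two replicate wells gave conflicting results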
# KCC2 retest ouab: modulates human KCC2 on retest with ouabain; shares compounds with Cl transport mod; HEK293-KCC2, thallium flux FluoZin2 fluorescence; bidirectional: low = inhibitor, high = activator; raw Tl+ flux slope (below DMSO = inhibition, above = activation) at 10 µM; hit rate 48% among 3,700; AID 1717;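 active = thallium flux slope beyond 3 SD from same-plate DMSO control mean in most replicates, usually higher, sometimes lower; inconclusive = repeat tests gave conflicting results; inactive = no significant difference from controls in most replicates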;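 also: slope of initial-normalized fluorescence between seconds 10 and 20 after thallium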
# HEK counter2: acts in parental HEK cells, second KCC2 counter-screen; shares compounds with Cl transport mod; HEK293 parental, thallium flux FluoZin-2 fluorescence slope; thallium flux slope at 10 µM; hit rate 33% among 3,700;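 active = thallium flux slope above the same plate's solvent-control mean plus 3 SD in both duplicate wells; inconclusive = duplicate wells that disagreed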;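 also: run without ouabain in cells lacking the KCC2 cotransporter; slope of fluorescence scaled to its starting value between 10 and 20 s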
# Active calls of the source: *; i = inactive; ? = inconclusive; / = not tested or not shown. Only some compounds are listed: those with a hit (about 4.2% of all), similar ones and a draw of the others.
SMILES,Mot1-301 SUMO,KCNQ1 pot,Cl transport mod,KCNQ1 block,AI-2 QS mod,hERG protect,KCC2 sec1,KCC2 bumet counter,KCC2 secondary2,HEK293 Tl flux,KCC2 retest ouab,HEK counter2
O=C(Nc1ccc(Cl)cc1)N1CCN(c2ccccc2)CC1,9.0,i,-0.925,i,-5.2,-13.8,/,/,/,/,/,/
O=c1c2ccccc2nc(-c2ccc([N+](=O)[O-])cc2)n1O,-7.5,i,9.04*,i,79.7,3.8,?,0.0204*,0.0335,0.0161*,0.0276*,?
Cc1[nH]n(C2=NCCS2)c(=O)c1N=Nc1cccc(C(F)(F)F)c1,12.7,i,21.1*,i,61.1,-1.2,0.00631,0.0746*,0.049*,0.0337*,0.055*,0.035*
CC(C)n1nc(C(=O)Nc2nc3ccccc3[nH]2)c2ccccc2c1=O,-10.5,i,-3.97*,i,11.4,-5.8,0.0146,0.00369,0.0246*,?,0.0135,0.00882
COc1cc(C(C(=O)NC2CCCC2)N(CCO)C(=O)Cn2nnc(-c3ccc(C)o3)n2)ccc1O (configuration not stated),-8.0,i,/,i,17.1,-7.0,/,/,/,/,/,/
CC1=C(C)Cc2c(OC(=O)c3ccccc3)ccc(OC(=O)c3ccccc3)c2C1,0.9,i,0.313,i,-8.9,-2.4,/,/,/,/,/,/
O=C(N/N=C/c1ccc(-c2cccc(C(F)(F)F)c2)o1)c1cccc(F)c1,114.3,i,12*,i,16.8,-18.8,0.00857,0.016*,0.0331,0.0118*,?,0.0105
O=[N+]([O-])c1ccc2nc(/C=C/c3ccc(Cl)cc3)[nH]c2c1,72.4,i,-4.48*,11*,15.4,-13.8,0.00696,0.00524,0.0293,0.00775,?,0.00989
O=C(OCC(=O)N1CCc2ccccc2C1)c1ccc(N2CCOCC2)c([N+](=O)[O-])c1,-14.0,i,-4.3*,i,23.3,-8.8,0.00556,0.00502,0.0218*,0.0072,?,0.0113
CC(C)OCCCn1c(=S)[nH]c2ncccc2c1=O,9.4,i,13.2*,i,18.5,-14.3,0.0166*,0.0339*,0.031,0.0163*,0.0302*,0.0123*
CS(=O)(=O)N1CC(C(=O)O)Oc2ccc(CC(=O)O)cc21 (configuration not stated),12.0,i,0.894,i,31.7,-7.9,/,/,/,/,/,/
CCc1ccccc1NC(=O)c1cccc(N2C(=O)C3C4CCC(C4)C3C2=O)c1 (configuration not stated),5.2,i,0.83,i,9.4,-10.9,/,/,/,/,/,/
CCOc1ccc(Nc2nc(Cc3nnc(SCC(=O)O)o3)cs2)cc1,0.9,i,/,i,7.4,3.6,0.00497,0.00498,0.0271,0.00769,0.015*,0.0106
NC(=O)COC(=O)/C=C/c1cccc(Br)c1,-0.3,i,-7.7*,i,2.2,-2.2,0.0092,0.00641,0.0333,0.00791,0.0212,0.0103
COc1cc(NC(=O)Cn2c(=O)n(-c3cccc(C)c3)c(=O)c3c(C)c(C)sc32)cc(OC)c1,20.6,i,0.12,i,-8.8,-6.0,/,/,/,/,/,/
NS(=O)(=O)c1ccc(NC(=S)NC(=O)c2ccc(Br)o2)cc1,28.7,i,/,i,3.5,-8.1,/,/,/,/,/,/
COc1ccc(O)c(C(=O)CC(=O)c2ccccc2C)c1,2.9,i,29*,i,83.1,-0.8,0.00544,0.0253*,?,0.0181*,0.0312*,0.0216*
Cc1cc(C(=O)NC(=S)Nc2ccccc2N2CCOCC2)ccc1[N+](=O)[O-],17.2,i,5.37*,i,25.7,0.6,0.00908,0.00996*,0.0304,?,?,?
O=C(NC(=S)NNC(=O)c1cnccn1)c1ccc(Cl)cc1,-35.0,i,9.13*,i,33.9,-11.1,0.0124,0.0131*,0.0355,?,?,?
COc1ccc(/C=N/NC(=O)CC(=O)NCc2cccnc2)cc1[N+](=O)[O-],10.3,i,/,i,-4.8,-2.5,/,/,/,/,/,/
COc1ccccc1Oc1coc2cc(O)ccc2c1=O,-8.7,i,/,i,20.1,-5.7,/,/,/,/,/,/
COc1ccc(-c2sc(Nc3ccccc3)n[n+]2-c2ccc(F)cc2)cc1Br,-10.8,i,/,i,20.9,-30.3,/,/,/,/,/,/
CC(C#N)Sc1ncnc2sc3c(c12)CCC3 (configuration not stated),-9.2,i,4.25*,i,42.8,-7.6,?,0.0315*,0.0328,0.0171*,0.0219,0.0129*
CCCc1nc2sc3c(c2c(=O)n1NC(=O)c1ccco1)CC(C)(C)OC3,3.3,i,0.173,i,18.5,-10.9,/,/,/,/,/,/
CCCn1nnc(NC(=O)Cc2ccccc2)n1,1.4,i,0.402,i,2.0,-8.3,/,/,/,/,/,/
O=C(CC1C(=O)NCCN1C1CCCC1)NCc1cccc(OC(F)(F)F)c1 (configuration not stated),3.2,i,/,i,23.3,-6.8,/,/,/,/,/,/
COC(=O)CSc1nnc(SCc2ccccc2)s1,-14.7,i,/,i,-44.3,-5.7,0.00576,?,0.0213*,0.00598*,0.0118*,0.00871
Cc1ccc(N(CN2CCCC2=O)C(=O)c2ccc(OC(C)C)cc2)cc1,-12.8,i,/,i,22.3,2.4,/,/,/,/,/,/
O=S(=O)(Nc1cccc2ncccc12)c1cccs1,18.9,i,28.5*,i,87.0,-19.4,0.0248*,0.0693*,0.037*,0.0272*,0.0479*,0.0186*
CCCCC(=O)NS(=O)(=O)c1ccc(N=NN(CC)CC)cc1,15.2,i,0.0871,i,1.5,-1.6,/,/,/,/,/,/

# High-throughput results: PubChem, several laboratories
